Source: BindingDB's records for doi:10.1021/jm800174p (University of Minnesota, 2009)
pKi: −log10 of the molar value.

Biological target: not listed separately
Experiment: Displacement of [3H]DAMGO from CCK2R-MOPR coexpressed in CHO cells

Compound	pKi
C[C@@H](NC(=O)[C@@H](N)Cc1ccc(O)cc1)C(=O)NCC(=O)N(C)[C@@H](Cc1ccccc1)C(=O)NCCO [[tyrosyl-3,5-3H(N)]-D-Ala2-Mephe4-glyol5-enkephalin]	7.96
CN1C(=O)[C@H](NC(=O)Nc2cccc(OCCNC(=O)COCC(=O)N[C@H]3CC[C@@]4(O)[C@H]5Cc6cc(O)cc7c6[C@@]4(CCN5C)[C@H]3O7)c2)N=C(c2ccccc2)c2ccccc21 [N-{m-[R(+)-1]Ureaphenoxy}ethyl-N'-oxymorphyldiglycoldiamide]	7.85
CN1C(=O)[C@H](NC(=O)Nc2cccc(OCCNC(=O)COCC(=O)NCCCCCCNC(=O)COCC(=O)N[C@H]3CC[C@@]4(O)[C@H]5Cc6cc(O)cc7c6[C@@]4(CCN5C)[C@H]3O7)c2)N=C(c2ccccc2)c2ccccc21 [1-{1-Diglycoldiamide-6-[m-(R(+)-1)ureaphenoxy]ethane}-2-(N-oxymorphyldiglycoldiamide)hexane]	7.79
CN1C(=O)[C@H](NC(=O)Nc2cccc(OCCNC(=O)COCC(=O)NNC(=O)COCC(=O)N[C@H]3CC[C@@]4(O)[C@H]5Cc6cc(O)cc7c6[C@@]4(CCN5C)[C@H]3O7)c2)N=C(c2ccccc2)c2ccccc21 [N-{m-[R(+)-1]Ureaphenoxy}ethyldiglycolamidehydrazide-N'-oxymorphyldiglycolamidedihydrazide]	8.41
CN1C(=O)[C@H](NC(=O)Nc2cccc(OCCNC(=O)COCC(=O)NCCNC(=O)COCC(=O)N[C@H]3CC[C@@]4(O)[C@H]5Cc6cc(O)cc7c6[C@@]4(CCN5C)[C@H]3O7)c2)N=C(c2ccccc2)c2ccccc21 [1-{1-Diglycoldiamide-2-[m-(R(+)-1)ureaphenoxy]ethane}-2-(N-oxymorphyldiglycoldiamide)ethane]	8.14

Biological target: Mu-type opioid receptor (Homo sapiens, UniProt P35372)
Sequence (P35372 whole entry): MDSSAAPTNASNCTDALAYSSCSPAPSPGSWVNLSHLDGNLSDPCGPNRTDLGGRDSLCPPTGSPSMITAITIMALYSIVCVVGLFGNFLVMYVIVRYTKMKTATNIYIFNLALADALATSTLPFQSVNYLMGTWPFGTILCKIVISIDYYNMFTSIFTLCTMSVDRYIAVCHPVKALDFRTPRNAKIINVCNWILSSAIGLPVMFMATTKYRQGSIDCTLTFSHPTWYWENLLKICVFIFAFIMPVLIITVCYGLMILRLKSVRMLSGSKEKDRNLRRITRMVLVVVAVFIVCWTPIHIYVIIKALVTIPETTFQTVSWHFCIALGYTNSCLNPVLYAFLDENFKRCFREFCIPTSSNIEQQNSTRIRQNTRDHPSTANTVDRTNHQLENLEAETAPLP
Experiment: Displacement of [3H]DAMGO from mu opioid receptor expressed in CHO cells
Outline: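 Membranes came from CHO cells stably expressing MOP receptor alone or with CCK2 receptor. They were incubated with [3H]DAMGO (0.4 nM) plus increasing unlabeled ligand for 2 h at room temperature in KRH, pH 7.4, with 0.2% BSA and soybean trypsin inhibitor. Nonspecific binding was set with 1 μM DAMGO. Samples were filtered on PEI-soaked GF/C and scintillation counted; Ki and Bmax (pmol/mg protein) came from LIGAND analysis. Mean±S.E.M., 3-5 experiments.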

Compound	pKi
CNC(=O)COCC(=O)NCCCCNC(=O)COCC(=O)N[C@H]1CC[C@@]2(O)[C@H]3Cc4cc(O)cc5c4[C@@]2(CCN3C)[C@H]1O5 [2-({[(1S,5R,13R,14S,17S)-9,17-dihydroxy-4-methyl-12-oxa-4-azapentacyclo[9.6.1.0^{1,13}.0^{5,17}.0^{7,18}]octadeca-7(18),8,10-trien-14-yl]carbamoyl}methoxy)-N-(4-{2-[(methylcarbamoyl)methoxy]acetamido}butyl)acetamide]	7.53
